Data taken from ChEMBL document CHEMBL1782022, “Potent macrocyclic inhibitors of insulin-regulated aminopeptidase (IRAP) by olefin ring-closing metathesis” (J Med Chem, 2011).

Key:
Aminopeptidase N = Aminopeptidase N (Homo sapiens, UniProt P15144); assay: Inhibition of catalytic activity of recombinant human AP-N transfected in human HEK-293 cells assessed as cleavage of substrate L-leucine-p-nitroanilide to L-leucine and p-nitroaniline measured every 5 mins for 10 to 50 mins by spectrophotometric analysis; assay type: cell-based, HEK293
[1] = Displacement of [3H]AL-11 from IRAP of CHO-K1 cell membrane preincubated for 40 mins in presence of 30 mM EDTA and 600 uM 1,10-Phenantrone after 30 mins by scintillation counting; assay type: cell membranes, Cricetulus griseus
Outline: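 Chelators EDTA (5 mM final) and 1,10-phenanthroline (100 μM final) were present both in the 40 min, 37 °C preincubation of CHO-K1 membranes (4 × 10⁵ cells, 50 mM Tris-HCl pH 7.4) with compound (10⁻⁹–10⁻⁵ M) and during the binding step. Binding was 30 min at 37 °C with 3 nM [³H]AL-11, with unlabeled Ang IV for nonspecific binding. Read-out was GF/B filtration and β-counting, ≥2 experiments in duplicate. IC50 came from nonlinear regression and Ki via Cheng–Prusoff.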

[2] = Displacement of [3H]AL-11 from IRAP of CHO-K1 cell membrane after 30 mins by scintillation counting in presence of 30 mM EDTA and 600 uM 1,10-Phenantrone; assay type: cell membranes, Cricetulus griseus
Outline: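 CHO-K1 membranes with endogenous IRAP (4 × 10⁵ cells) in 50 mM Tris-HCl pH 7.4 buffer were preincubated 40 min at 37 °C with compound (10⁻⁹–10⁻⁵ M final) without chelators. [³H]AL-11 (3 nM final) was then added with EDTA/1,10-Phe (final 5 mM/100 μM) for 30 min at 37 °C. Unlabeled Ang IV defined nonspecific binding. Bound radioactivity was collected on BSA-soaked GF/B filters and β-counted. Runs were ≥2× in duplicate. IC50 came from nonlinear regression and Ki from Cheng–Prusoff using the [³H]AL-11 KD.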

Sequence of Aminopeptidase N (P15144 whole entry): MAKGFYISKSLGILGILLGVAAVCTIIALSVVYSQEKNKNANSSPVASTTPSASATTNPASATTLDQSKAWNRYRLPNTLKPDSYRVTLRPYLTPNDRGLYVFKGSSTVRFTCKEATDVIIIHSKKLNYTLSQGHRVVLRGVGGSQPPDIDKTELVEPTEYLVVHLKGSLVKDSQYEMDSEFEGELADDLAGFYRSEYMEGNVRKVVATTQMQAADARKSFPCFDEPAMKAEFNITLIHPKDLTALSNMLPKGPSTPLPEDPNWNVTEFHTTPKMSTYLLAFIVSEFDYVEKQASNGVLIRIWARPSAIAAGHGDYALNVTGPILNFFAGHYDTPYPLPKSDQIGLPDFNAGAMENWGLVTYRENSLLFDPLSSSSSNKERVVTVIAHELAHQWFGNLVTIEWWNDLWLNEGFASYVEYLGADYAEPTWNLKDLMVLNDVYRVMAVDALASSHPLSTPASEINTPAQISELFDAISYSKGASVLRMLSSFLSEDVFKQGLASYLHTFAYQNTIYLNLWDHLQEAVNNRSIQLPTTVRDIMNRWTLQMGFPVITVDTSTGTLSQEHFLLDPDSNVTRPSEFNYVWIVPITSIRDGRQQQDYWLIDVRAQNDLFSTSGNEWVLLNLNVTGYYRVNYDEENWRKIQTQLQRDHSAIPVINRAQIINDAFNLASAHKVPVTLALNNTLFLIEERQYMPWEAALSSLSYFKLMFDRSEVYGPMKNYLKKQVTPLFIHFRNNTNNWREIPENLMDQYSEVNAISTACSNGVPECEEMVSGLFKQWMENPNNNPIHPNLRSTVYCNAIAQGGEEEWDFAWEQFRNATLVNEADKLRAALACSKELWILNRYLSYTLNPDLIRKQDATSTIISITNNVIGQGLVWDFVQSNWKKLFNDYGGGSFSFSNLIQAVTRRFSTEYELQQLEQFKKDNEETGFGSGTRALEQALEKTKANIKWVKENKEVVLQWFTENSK

Row | Structure (SMILES) | Ki (Aminopeptidase N) [nM] | Ki [1] [nM] | Ki [2] [nM]
1 | CN1C(=O)[C@@H](N)CCCC/C=C\C[C@@H](C(=O)NCc2ccccc2)NC(=O)[C@@H]1Cc1ccc(O)cc1 | > 100000 |  | 
2 | N[C@H]1CCCC/C=C/C[C@@H](C(=O)NCc2ccccc2CC(=O)O)NC(=O)[C@H](Cc2ccc(O)cc2)NC1=O |  | 133 | 46.8
3 | N[C@H]1CCCCCCC[C@@H](C(=O)NCc2ccccc2CC(=O)O)NC(=O)[C@H](Cc2ccc(O)cc2)NC1=O |  | 517 | 12.5
4 | N[C@H]1CCCCCC[C@@H](C(=O)NCc2ccccc2CC(=O)O)NC(=O)[C@H](Cc2ccc(O)cc2)NC1=O |  | 631 | 28.9
5 | N[C@H]1CC/C=C/CC[C@@H](C(=O)NCc2ccccc2CC(=O)O)NC(=O)[C@H](Cc2ccc(O)cc2)NC1=O |  | 450 | 36.8
6 | N[C@H]1CC/C=C\CC[C@@H](C(=O)NCc2ccccc2CC(=O)O)NC(=O)[C@H](Cc2ccc(O)cc2)NC1=O |  | 568 | 24.8
7 | N[C@H]1CC/C=C/CC[C@@H](C(=O)NCc2ccccc2CC(=O)O)NC(=O)C[C@H](Cc2ccc(O)cc2)NC1=O |  | 74.2 | 9.8
8 | N[C@H]1CC/C=C/CC[C@@H](C(=O)NCc2ccccc2)NC(=O)[C@H](Cc2ccccc2)NC1=O |  | 3520 | 719
9 | N[C@H]1CC/C=C\CC[C@@H](C(=O)NCc2ccccc2)NC(=O)[C@H](Cc2ccccc2)NC1=O |  | 3470 | 287
10 | CN1C(=O)[C@@H](N)CCCC/C=C/C[C@@H](C(=O)NCc2ccccc2)NC(=O)[C@@H]1Cc1ccc(O)cc1 | > 100000 |  | 
11 | CN1C(=O)[C@@H](N)CCC/C=C/CC[C@@H](C(=O)NCc2ccccc2)NC(=O)[C@@H]1Cc1ccc(O)cc1 | > 100000 |  | 
12 | CN1C(=O)[C@@H](N)CCC/C=C\CC[C@@H](C(=O)NCc2ccccc2)NC(=O)[C@@H]1Cc1ccc(O)cc1 | > 100000 |  | 
